Reference: ChEMBL document CHEMBL4819034, “Tricyclic-Carbocyclic RORγt Inverse Agonists-Discovery of BMS-986313” (J Med Chem, 2021)

Tests used:
Mus musculus [1] = test: Protection against recombinant human IL23-induced acanthosis C57BL/6 mouse model assessed as inhibition of ear thickening at 3 mg/kg, po BID for 10 days and measured every other day relative to control; assay type: functional; conditions: C57BL/6, po, 240 h, time 10 day
Procedure, shortened: (§1)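 IL-23 ear-injection acanthosis model in C57BL/6 mice with BID oral dosing. Ear thickness % change was recorded every other day, before each next injection, from a day 0 baseline. Inhibition of ear thickening was calculated against the placebo arm from the area under the curve over the study duration.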

Mus musculus [2] = test: Protection against imiquimod-induced C57BL/6 mouse model of psoriasis assessed as reduction in IL-17A mRNA levels at 20 mg/kg, po BID for 7 days by RT-PCR analysis relative to control; assay type: functional; set-up: scale not given: the % may be the effect or the level left; conditions: time 7 day
Mus musculus [3] = test: Protection against recombinant human IL23-induced acanthosis C57BL/6 mouse model assessed as reduction in IL-17F mRNA levels at 3 mg/kg, po BID BID for 10 days by qRT-PCR analysis relative to control; assay type: functional; set-up: scale not given: the % may be the effect or the level left; conditions: time 10 day
Procedure, shortened: (§2)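 In the IL-23 ear-injection model in C57BL/6 mice with BID oral dosing, ear tissue was collected from all animals at study end on day 10. IL-17A and IL-17F mRNA expression was quantified by qPCR and compared with the placebo arm.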

[4] = Cmax in rat at 4 mg/kg, po; assay type: ADME, organism-based; set-up: route oral, dose 4 mg/kg; conditions: in vivo
Procedure, shortened: (§3)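 Single-dose PK, IV and PO. Doses: mouse and rat 2 mg/kg IV / 4 mg/kg PO; dog and cyno 1 mg/kg IV, with 1 or 2 mg/kg PO.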

[5] = AUC (0 to 24 hrs) in cynomolgus monkey at 2 mg/kg, po; assay type: ADME, organism-based, Macaca fascicularis; set-up: time < 24 hr, route oral, dose 2 mg/kg; conditions: in vivo
[6] = Metabolic stability in rat liver microsomes assessed as parent compound remaining; assay type: ADME, Microsome
Procedure, shortened: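 Test compound at 0.5 μM initial concentration incubated with human, mouse or rat liver microsomes (protein 1 mg/mL). Metabolic stability reported as percent of parent compound remaining after incubation.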

Mus musculus [7] = test: Protection against recombinant human IL23-induced acanthosis C57BL/6 mouse model assessed as inhibition of ear thickening at 6 mg/kg, po BID for 10 days and measured every other day relative to control; assay type: functional; conditions: C57BL/6, po, 240 h, time 10 day; procedure, shortened: as §1
Mus musculus [8] = test: Protection against imiquimod-induced C57BL/6 mouse model of psoriasis assessed as change in skin thickness at 5 mg/kg, po BID for 7 days and measured every day for 8 days relative to control; assay type: functional; conditions: time 7 day
Mus musculus [9] = test: Protection against imiquimod-induced C57BL/6 mouse model of psoriasis assessed as inhibition of skin thickening at 5 mg/kg, po BID for 7 days and measured every day for 8 days relative to control; assay type: functional; conditions: C57BL/6, po, 168 h, time 7 day
[10] = target: T1, Nuclear receptor subfamily 1 group I member 2 (Homo sapiens, UniProt O75469); test: Inverse agonist activity at PXR (unknown origin)
T1 sequence (O75469 whole entry): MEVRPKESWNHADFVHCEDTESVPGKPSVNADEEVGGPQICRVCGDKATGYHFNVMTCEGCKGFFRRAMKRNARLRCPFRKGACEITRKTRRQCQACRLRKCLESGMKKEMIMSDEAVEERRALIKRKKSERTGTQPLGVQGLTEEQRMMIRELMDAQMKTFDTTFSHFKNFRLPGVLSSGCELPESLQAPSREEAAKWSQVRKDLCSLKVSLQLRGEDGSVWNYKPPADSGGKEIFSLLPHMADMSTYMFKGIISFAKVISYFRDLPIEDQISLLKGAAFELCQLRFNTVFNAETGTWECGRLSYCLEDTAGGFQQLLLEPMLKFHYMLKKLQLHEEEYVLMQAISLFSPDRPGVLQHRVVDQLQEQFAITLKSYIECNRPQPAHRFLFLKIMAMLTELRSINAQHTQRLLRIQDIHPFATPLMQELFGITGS

[11] = Clearance in mouse at 2 mg/kg, iv; assay type: ADME, organism-based; conditions: in vivo; procedure, shortened: as §3
[12] = Volume of distribution at steady state in cynomolgus monkey at 1 mg/kg, iv; assay type: ADME, organism-based, Macaca fascicularis; conditions: in vivo, read-out: Vdss
Procedure, shortened: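 Single intravenous dose: mouse and rat 2 mg/kg, dog and cynomolgus 1 mg/kg. Steady-state volume of distribution was derived from the IV arm. Values are means from three or more animals.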

Mus musculus [13] = test: Protection against recombinant human IL23-induced acanthosis C57BL/6 mouse model assessed as reduction in IL-17A mRNA levels at 6 mg/kg, po BID BID for 10 days by qRT-PCR analysis relative to control; assay type: functional; set-up: scale not given: the % may be the effect or the level left; conditions: time 10 day; procedure, shortened: as §2
[14] = AUC (0 to 24 hrs) in mouse at 4 mg/kg, po; assay type: ADME, organism-based; set-up: time < 24 hr, route oral, dose 4 mg/kg; conditions: in vivo
[15] = Clearance in rat at 2 mg/kg, iv; assay type: ADME, organism-based; conditions: in vivo; procedure, shortened: as §3
[16] = target: T2, Nuclear receptor ROR-gamma (Mus musculus, UniProt P51450); test: Inverse agonist activity at RORgammat in mouse Th17 cells assessed as inhibition of CD3/CD28/IL-1/IL-23-induced IL-17A production measured after 24 hrs by AlphaLISA assay; assay type: cell-based
T2 sequence (P51450 whole entry): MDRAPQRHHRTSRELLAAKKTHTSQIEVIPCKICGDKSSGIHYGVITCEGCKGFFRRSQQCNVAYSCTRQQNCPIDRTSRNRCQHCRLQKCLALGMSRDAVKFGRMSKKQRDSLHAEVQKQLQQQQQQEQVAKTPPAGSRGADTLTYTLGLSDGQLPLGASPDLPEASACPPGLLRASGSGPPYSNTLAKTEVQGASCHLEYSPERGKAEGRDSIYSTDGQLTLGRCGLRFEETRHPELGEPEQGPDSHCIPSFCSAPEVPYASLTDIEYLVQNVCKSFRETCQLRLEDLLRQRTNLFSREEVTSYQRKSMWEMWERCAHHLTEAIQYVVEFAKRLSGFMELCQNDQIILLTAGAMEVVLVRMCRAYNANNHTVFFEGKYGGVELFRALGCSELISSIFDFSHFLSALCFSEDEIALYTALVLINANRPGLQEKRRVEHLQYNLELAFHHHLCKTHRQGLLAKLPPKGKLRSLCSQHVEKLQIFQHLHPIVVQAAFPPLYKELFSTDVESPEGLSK

[17] = Protein binding in human assessed as unbound fraction; assay type: ADME
[18] = Half life in human liver microsomes; assay type: ADME, Microsome
Procedure, shortened: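 Liver microsome half-life (min) measured in human, mouse, rat, dog and cyno liver microsomes.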

[19] = AUC (0 to 24 hrs) in dog at 2 mg/kg, po; assay type: ADME, organism-based, Canis lupus familiaris; set-up: time < 24 hr, route oral, dose 2 mg/kg; conditions: in vivo

Cmax [4]: 1000 nM
AUC(0-t) at 24 h [5]: 18 µM·h
Stabilty [6]: 100%
EC50 [10]: > 5000 nM
clearance [11]: 3.7 mL/min/kg
Vd [12]: 2.7 L/kg
AUC(0-t) at 24 h [14]: 33.2 µM·h
clearance [15]: 4.2 mL/min/kg
EC50 [16]: 2.7 nM
fraction unbound [17]: 0.005
half-life [18]: 2 h
AUC(0-t) at 24 h [19]: 59.8 µM·h
SMILES: CC(C)(O)C(=O)N[C@@H]1CC[C@@]2(S(=O)(=O)c3ccc(F)cc3)c3ccc(C(F)(C(F)(F)F)C(F)(F)F)cc3CC[C@@H]12
inhibition in vivo at 3 mg/kg (Mus musculus [1]): 42.3%
Activity (Mus musculus [2]): 91.5%
Activity (Mus musculus [3]): 13.7%
inhibition in vivo at 6 mg/kg (Mus musculus [7]): 43.4%
Activity (Mus musculus [8]): 67.2%
inhibition in vivo at 5 mg/kg (Mus musculus [9]): 13.7%
Activity (Mus musculus [13]): 64.9%
